Source: ChEMBL document CHEMBL1155412, “Novel powerful water-soluble lipid immunoadjuvants inducing mouse dendritic cell maturation and B cell proliferation using TLR2 pathway” (Bioorg Med Chem Lett, 2010)
The source made the active and inactive calls. The calls are words filed in the database; no cut-off is given here.

How the values were obtained:
[1] = molecular target: Toll-like receptor 2 (Mus musculus) (UniProt Q9QUN7); experiment: Induction of TLR2-mediated mouse spleen B cells proliferation assessed as [3H]thymidin uptake at 0.02 ug/ml after 72 hrs
How it was run: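 Purified mouse spleen B cells cultured with analogs at indicated concentrations for 72 h; proliferation by [3H]-thymidine uptake. Stimulation index = mean cpm stimulated / mean cpm unstimulated; mean SI ± SD of three independent experiments, each in triplicate.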

[2] = molecular target: Toll-like receptor 2 (Mus musculus) (UniProt Q9QUN7); experiment: Induction of TLR2-mediated mouse spleen B cells proliferation assessed as [3H]thymidin uptake at 0.16 ug/ml after 72 hrs in the presence of antagonist anti-TLR2 antibody treated 25 mins after anti-TLR2 antibody challenge; type: functional, tissue-based
[3] = molecular target: Toll-like receptor 2 (Mus musculus) (UniProt Q9QUN7); experiment: Induction of TLR2-mediated mouse D1 dendritic cells maturation assessed as expression of CD54 and CD86 activation markers at 0.5 ug/ml to 5 ug/ml after 24 hrs by flow cytometry in the presence of polymyxin B; type: cell-based
[4] = molecular target: Toll-like receptor 2 (Mus musculus) (UniProt Q9QUN7); experiment: Induction of TLR2-mediated mouse D1 dendritic cells maturation assessed as expression of CD54 and CD86 activation markers at 0.5 ug/ml after 24 hrs by flow cytometry in the presence of antagonist anti-TLR2 antibody treated 25 mins after anti-TLR2 antibody challenge

Sequence of Toll-like receptor 2 (Mus musculus) (Q9QUN7 whole entry): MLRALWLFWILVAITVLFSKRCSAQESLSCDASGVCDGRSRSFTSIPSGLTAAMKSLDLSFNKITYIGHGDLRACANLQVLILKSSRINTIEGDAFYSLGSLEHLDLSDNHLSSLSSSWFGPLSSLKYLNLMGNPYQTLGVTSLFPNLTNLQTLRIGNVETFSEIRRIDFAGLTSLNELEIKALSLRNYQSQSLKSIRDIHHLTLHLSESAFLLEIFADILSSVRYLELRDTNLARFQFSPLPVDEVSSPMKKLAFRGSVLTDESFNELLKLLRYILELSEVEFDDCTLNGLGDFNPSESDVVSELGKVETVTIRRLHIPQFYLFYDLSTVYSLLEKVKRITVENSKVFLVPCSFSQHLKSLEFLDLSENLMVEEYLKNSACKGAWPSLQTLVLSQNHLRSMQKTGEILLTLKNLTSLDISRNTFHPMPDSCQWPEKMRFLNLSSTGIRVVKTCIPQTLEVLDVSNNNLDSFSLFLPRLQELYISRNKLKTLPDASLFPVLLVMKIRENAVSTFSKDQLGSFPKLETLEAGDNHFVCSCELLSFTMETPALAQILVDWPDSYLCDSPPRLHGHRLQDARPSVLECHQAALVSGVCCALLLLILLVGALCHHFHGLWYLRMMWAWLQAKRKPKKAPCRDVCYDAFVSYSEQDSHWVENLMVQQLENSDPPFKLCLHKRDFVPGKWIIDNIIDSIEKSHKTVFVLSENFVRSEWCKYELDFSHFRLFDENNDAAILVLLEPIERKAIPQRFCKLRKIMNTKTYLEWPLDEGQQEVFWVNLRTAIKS

| SMILES | Activity [1] | Activity [2] | Activity [3] | Activity [4] |
| --- | --- | --- | --- | --- |
| CCCCCCCCCCCCCCCC(=O)N[C@@H](CSC[C@@H](COC(=O)CCCCCCCCCCCCCCC)OC(=O)CCCCCCCCCCCCCCC)C(=O)N[C@@H](C)C(=O)NCC(=O)NCCOCCOCCOCCOCCOCCOCCOCCOCCOCCOCCOCCOCCOCCOCCOCCOCCOCCOCCOCCOCCOCCOCCOCCOCCOCCOCCOCCOCCOCCOCCOCCOCCOCCOCCOCCOCCOCCOCCOCCOCCOCCOCCOCCOCCOC | Active | inactive | Active | inactive |
| CCCCCCCCCCCCCCCC(=O)OC[C@H](CSC[C@H](N)C(=O)N[C@@H](C)C(=O)NCC(=O)NCCOCCOCCOCCOCCOCCOCCOCCOCCOCCOCCOCCOCCOCCOCCOCCOCCOCCOCCOCCOCCOCCOCCOCCOCCOCCOCCOCCOCCOCCOCCOCCOCCOCCOCCOCCOCCOCCOCCOCCOCCOCCOCCOCCOCCOC)OC(=O)CCCCCCCCCCCCCCC | Active | inactive | Active | inactive |
| CCCCCCCCCCCCCCCC(=O)OC[C@H](CSC[C@H](N)C(=O)N[C@@H](C)C(=O)NCC(=O)NCCSSCCNC(=O)CNC(=O)OCCOCCOCCOCCOCCOCCOCCOCCOCCOCCOCCOCCOCCOCCOCCOCCOCCOCCOCCOCCOCCOCCOCCOCCOCCOCCOCCOCCOCCOCCOCCOCCOCCOCCOCCOCCOCCOCCOCCOCCOCCOCCOCCOCCO)OC(=O)CCCCCCCCCCCCCCC | Active | inactive | Active | inactive |
| CCCCCCCCCCCCCCCC(=O)OC[C@H](CSC[C@H](NC(=O)COCCOCCOCCOCCOCCOCCOCCOCCOCCOCCOCCOCCOCCOCCOCCOCCOCCOCCOCCOCCOCCOCCOCCOCCOCCOCCOCCOCCOCCOCCOCCOCCOCCOCCOCCOCCOCCOCCOCCOCCOCCOCCOCCOCCOC)C(=O)N[C@@H](C)C(=O)NCC(=O)O)OC(=O)CCCCCCCCCCCCCCC | Active | inactive | Active | inactive |
